Published values collected from several papers.
Compare with care: the assays were run in different laboratories.
Target: Dual specificity testis-specific protein kinase 1 (TESK1, Homo sapiens, UniProt Q15569)

CNC(=O)[C@@H]1CC[C@@H](n2c(-c3ccc4cnccc4c3)nc3ccc(C(=O)NCc4cccc(C(N)=O)c4)cc32)C1
remaining binding (binding; competition with immobilised ligand; 1 µM): 100%

O=C(c1ccc(Nc2nccc(-c3cc4ccccc4s3)n2)cc1)N1CCC(N2CCCC2)CC1
remaining binding (binding; competition with immobilised ligand; 1 µM): 97%

O=C(Nc1c[nH]nc1C(=O)NC1CCNCC1)c1cc(F)cc(F)c1
remaining binding (binding; competition with immobilised ligand; 1 µM): 100%

CO[C@H]1CC[C@H](CNc2ccc(S(=O)(=O)NC(=O)c3ccc(N4CCN(CC5=C(c6ccc(Cl)cc6)CC(C)(C)CC5)CC4)cc3Oc3cnc4[nH]ccc4c3)cc2[N+](=O)[O-])CC1
remaining binding (cell-free assay; competition with immobilised ligand; 1 µM): 100%

O=C(c1ccc(Nc2ncc(Cl)c(-c3ccc(Cl)s3)n2)cc1)N1CCC(N2CCCC2)CC1
remaining binding (binding; competition with immobilised ligand; 1 µM): 99%

N[C@@H]1CCN(c2nccc(-c3cnn4ncccc34)n2)C1
remaining binding (binding; 1 µM): 100%

COc1ccc2c(c1)O[C@@H](c1ccc(OC)c(OC)c1)C[C@H]2NC(=O)C1(c2ccc3c(c2)OC(F)(F)O3)CC1
remaining binding (cell-free assay; competition with immobilised ligand; 1 µM): 96%

C=CC(=O)N1CCC(C(=O)NCC(=O)N2CCN(c3nc(-c4cnc(N)nc4C(F)F)nc(N4CCOCC4)n3)CC2)CC1
remaining binding (binding; competition with immobilised ligand; 1 µM): 100%

COc1ncc2cc3ccccc3nc2c1C#N
remaining binding (cell-free assay; competition with immobilised ligand; 5 µM): 94%

Cc1cnc(Nc2ccc(C(=O)N3CCC(N4CCCC4)CC3)cc2)nc1-c1cc2ccccc2s1
remaining binding (binding; competition with immobilised ligand; 1 µM): 72%

c1cnn2ncc(-c3ccnc(N4CCC45COC5)n3)c2c1
remaining binding (binding; 1 µM): 99%

Cc1c[nH]c2nccc(Oc3c(F)cc(Nc4cc(Cl)nc(N)n4)cc3F)c12
remaining binding (cell-free assay; competition with immobilised ligand; 0.1 µM): 100%

CN(C)c1nccc(-c2cnc3ncccn23)n1
remaining binding (binding; 1 µM): 90%

C[C@H](NC(=O)c1cnc2n1[C@](C)(Cc1ccc(C#N)cc1)C(=O)N2c1cc(Cl)c(F)c(Cl)c1)C(=O)NC1(c2ccccn2)CC1
remaining binding (cell-free assay; competition with immobilised ligand; 1 µM): 100%

CN(C)c1nccc(-c2cnn3ncccc23)n1
remaining binding (binding; 1 µM): 100%

O=C(Nc1cnc(Oc2ccc(F)cc2)nc1)N1CCc2ncccc2[C@@H]1c1ccc(F)cc1
remaining binding (cell-free assay; competition with immobilised ligand; 1 µM): 91%

C[C@H]1CCN(c2nccc(-c3cnn4ncccc34)n2)C1
remaining binding (binding; 1 µM): 100%

CCN1CCN(Cc2ccc(C(=O)Nc3ccc(C)c(Oc4ccc5c(c4)CC(=O)N5)c3)cc2C(F)(F)F)CC1
remaining binding (binding; competition with immobilised ligand; 1 µM): 100%

CCCOc1ccc([C@H]2[C@H](C(=O)O)[C@@H](c3ccc4c(c3)OCO4)CN2CC(=O)Nc2c(CC)cccc2CC)cc1
remaining binding (cell-free assay; competition with immobilised ligand; 1 µM): 89%

CC1CCCN1c1nccc(-c2cnn3ncccc23)n1 (centres unmarked)
remaining binding (binding; 1 µM): 99%
